Source: ChEMBL document CHEMBL3526106, “Cytochrome P450 regulation by α-tocopherol in Pxr-null and PXR-humanized mice” (Drug Metab Dispos, 2013)

Assays:
Mus musculus [1] = assay: Drug level in male PXR-humanized mouse treated with 500 mg/kg for 7 to 14 days dosed through vitamin E-deficient base diet by UPLC-ESI-QTOFMS method based metabolomics analysis; type: ADME, organism-based; design: dose 500 mg/kg; settings: in vivo, po
Mus musculus [2] = assay: Drug level in male wild type mouse treated with 500 mg/kg for 7 to 14 days dosed through vitamin E-deficient base diet by UPLC-ESI-QTOFMS method based metabolomics analysis; type: ADME, organism-based; design: dose 500 mg/kg; settings: in vivo, po
Mus musculus [3] = assay: Drug level in male PXR null mouse treated with 500 mg/kg for 7 to 14 days dosed through vitamin E-deficient base diet by UPLC-ESI-QTOFMS method based metabolomics analysis; type: ADME, organism-based; design: dose 500 mg/kg; settings: in vivo, po
Ugt1a10 [4] = assay: Induction of Ugt1a10 gene expression in wild type mouse liver at 50 mg/kg dosed through gavage daily for 4 days by qPCR method; type: ADME, organism-based; design: dose 50 mg/kg; settings: po, read-out: FC
Ugt1a1 = assay: Induction of Ugt1a1 gene expression in wild type mouse liver at 50 mg/kg dosed through gavage daily for 4 days by qPCR method; type: ADME, organism-based; design: dose 50 mg/kg; settings: po, read-out: FC
Ugt2b34 = assay: Induction of Ugt2b34 gene expression in wild type mouse liver at 50 mg/kg dosed through gavage daily for 4 days by qPCR method; type: ADME, organism-based; design: dose 50 mg/kg; settings: po, read-out: FC
Ugt1a9 = assay: Induction of Ugt1a9 gene expression in wild type mouse liver at 50 mg/kg dosed through gavage daily for 4 days by qPCR method; type: ADME, organism-based; design: dose 50 mg/kg; settings: po, read-out: FC
Ugt2b5 = assay: Induction of Ugt2b5 gene expression in wild type mouse liver at 50 mg/kg dosed through gavage daily for 4 days by qPCR method; type: ADME, organism-based; design: dose 50 mg/kg; settings: po, read-out: FC
Ugt1a10 [5] = assay: Induction of Ugt1a10 gene expression in PXR null mouse liver at 50 mg/kg dosed through gavage daily for 4 days by qPCR method; type: ADME, organism-based; design: dose 50 mg/kg; settings: po, read-out: FC
Mus musculus [6] = assay: Reduction in Ugt1a6b gene expression in wild type mouse liver at 50 mg/kg dosed through gavage daily for 4 days by qPCR method; type: ADME, organism-based; design: dose 50 mg/kg; settings: in vivo, po, 96 h
Cyp3a11 = assay: Induction of Cyp3a11 gene expression in wild type mouse liver at 50 mg/kg dosed through gavage daily for 4 days by qPCR method; type: ADME, organism-based; design: dose 50 mg/kg; settings: po, read-out: FC
Cyp2c29 [7] = assay: Induction of Cyp2c29 gene expression in wild type mouse liver at 50 mg/kg dosed through gavage daily for 4 days by qPCR method; type: ADME, organism-based; design: dose 50 mg/kg; settings: po, read-out: FC
Cyp2c55 = assay: Induction of Cyp2c55 gene expression in wild type mouse liver at 50 mg/kg dosed through gavage daily for 4 days by qPCR method; type: ADME, organism-based; design: dose 50 mg/kg; settings: po, read-out: FC
[8] = biological target: T1, PXR (Nuclear receptor subfamily 1 group I member 2) (Mus musculus, UniProt O54915); assay: Activation of mouse PXR expressed in human HepG2 cells at 10 uM after 24 hrs by firefly luciferase DR3 reporter gene assay; type: ADME, cell-based; settings: human HepG2 cells expressing mouse PXR, read-out: FC
T1 sequence (O54915 whole entry): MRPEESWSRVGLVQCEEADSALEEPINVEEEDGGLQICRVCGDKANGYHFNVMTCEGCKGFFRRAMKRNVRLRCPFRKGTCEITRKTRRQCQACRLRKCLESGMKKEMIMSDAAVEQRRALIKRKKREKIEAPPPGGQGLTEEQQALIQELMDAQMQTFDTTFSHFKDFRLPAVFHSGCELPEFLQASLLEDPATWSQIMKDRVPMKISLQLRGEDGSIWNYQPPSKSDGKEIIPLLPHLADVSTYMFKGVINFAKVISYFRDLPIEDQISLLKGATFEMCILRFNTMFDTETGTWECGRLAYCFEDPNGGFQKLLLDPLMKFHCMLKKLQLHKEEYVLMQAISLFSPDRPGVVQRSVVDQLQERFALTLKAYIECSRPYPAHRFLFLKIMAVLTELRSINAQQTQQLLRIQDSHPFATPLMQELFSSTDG
Summary of the method: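 HepG2 cells grown in DMEM + 10% FBS were transfected with 10 ng mouse PXR, 100 ng DR3 firefly luciferase reporter and 2 ng Renilla pRL-SV40. Compound in DMSO was added 24 h after transfection and left for 24 h. Dual luciferase was then read, firefly normalized to Renilla per well, and expressed as fold over DMSO control.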

Cyp2b10 = assay: Induction of Cyp2b10 gene expression in wild type mouse liver at 50 mg/kg dosed through gavage daily for 4 days by qPCR method; type: ADME, organism-based; design: dose 50 mg/kg; settings: po, read-out: FC
Mus musculus [9] = assay: Reduction in Ugt1a6b gene expression in PXR-humanized mouse liver at 10 mg/kg dosed through gavage daily for 4 days by qPCR method; settings: in vivo, po, 96 h
Mus musculus [10] = assay: Reduction in Ugt1a6a gene expression in PXR-humanized mouse liver at 10 mg/kg dosed through gavage daily for 4 days by qPCR method; settings: in vivo, po, 96 h
Cyp2c29 [11] = assay: Induction of Cyp2c29 gene expression in male PXR null mouse liver at 50 mg/kg dosed through gavage daily for 4 days by qPCR method; settings: po, read-out: FC

Structure (SMILES) | Drug metabolism (Mus musculus [1]) | Drug metabolism (Mus musculus [2]) | Drug metabolism (Mus musculus [3]) | fold induction at 96 h (Ugt1a10 [4]) | fold induction at 96 h (Ugt1a1) | fold induction at 96 h (Ugt2b34) | fold induction at 96 h (Ugt1a9) | fold induction at 96 h (Ugt2b5) | fold induction at 96 h (Ugt1a10 [5]) | fold change (FC) (Mus musculus [6]) | fold induction at 96 h (Cyp3a11) | fold induction at 96 h (Cyp2c29 [7]) | fold induction at 96 h (Cyp2c55) | fold induction at 24 h, 10 µM [8] | fold induction at 96 h (Cyp2b10) | fold change (FC) (Mus musculus [9]) | fold change (FC) (Mus musculus [10]) | fold induction at 96 h (Cyp2c29 [11])
CN1CC(=O)NC1=N [CREATININE] | metabolite_detected | metabolite_detected | metabolite_detected | – | – | – | – | – | – | – | – | – | – | – | – | – | – | –
CC(=O)[C@H]1[C@H](C#N)C[C@H]2[C@@H]3CC=C4C[C@@H](O)CC[C@]4(C)[C@H]3CC[C@@]21C [PREGNENOLONE CARBONITRILE] | – | – | – | 2.8 | 3.1 | 3.2 | 9.4 | 1.4 | 1.8 | 1.3 | 20.9 | 9.2 | 303 | 9.5 | 160 | 1.8 | 2 | 1.6
